Experimental data: ChEMBL document CHEMBL2390829, “N-alkylated 2,3,3-trimethylindolenines and 2-methylbenzothiazoles. Potential lead compounds in the fight against Saccharomyces cerevisiae infections” (Eur J Med Chem, 2013)
≈ marks a conversion by molar mass, not a printed value.

How the values were obtained:
[1] = system: Schizosaccharomyces pombe; experiment: Antifungal activity against Schizosaccharomyces pombe after 24 hrs; format: functional
Procedure, shortened: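 S. pombe NJ2 h⁻ (ura4-D18 leu1-32 ade6-M210 his7-366) precultured 12 h at 30 °C, 200 rpm in yeast extract broth (YE). 3×10^4 cells were exposed in 96-well plates to 1:2 serial dilutions of compound (stocks in 20% v/v DMSO and medium), with DMSO and medium controls. Growth was read visually at 24 h, 30 °C. MIC was the well preceding first visible growth. Duplicate experiments.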

[2] = Lipophilicity, log P of the compound; format: physicochemical; conditions: octanol/water
Candida albicans = experiment: Antifungal activity against Candida albicans SC5314 after 24 hrs; format: functional; conditions: SC5314, 24 h
Procedure, shortened: (§1)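 C. albicans SC5314 or S. cerevisiae BY4741a (S288C derivative) grown 12 h at 30 °C, 200 rpm in YPD. 3×10^4 cells seeded per well of a 96-well plate with 1:2 serial dilutions of compound (stocks in 20% v/v DMSO and medium). DMSO and medium served as controls. Growth was scored visually after 24 h at 30 °C. MIC was taken as the well before first growth. Run twice.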

Saccharomyces cerevisiae = experiment: Antifungal activity against Saccharomyces cerevisiae BY4741a after 24 hrs; format: functional; procedure, shortened: as §1

Row | SMILES | MIC [1] [µg/mL] | logP [2] | MIC (Candida albicans) [µg/mL] | MIC (Saccharomyces cerevisiae) [µg/mL] | logP ([2]; read-out: logP)
1 | CC1=[N+](CCCCS(=O)(=O)[O-])c2ccccc2C1(C)C | 1000 (≈ 3.39 mM) | -4.114 | 1000 (≈ 3.39 mM) | 1000 (≈ 3.39 mM) | –
2 | Cc1sc2ccccc2[n+]1CCCS(=O)(=O)[O-] | 1000 (≈ 3.69 mM) | -4.576 | 1000 (≈ 3.69 mM) | 1000 (≈ 3.69 mM) | –
3 | CCCC[N+]1=C(C)C(C)(C)c2ccccc21.[I-] | 250 | – | 1000 | 250 | 0.747
4 | CCCCCCCC[N+]1=C(C)C(C)(C)c2ccccc21.[I-] | 62.5 | – | 1000 | 62.5 | 2.77
5 | CCCCCCC[N+]1=C(C)C(C)(C)c2ccccc21.[I-] | 62.5 | – | 1000 | 125 | 2.26
6 | CC1=Nc2ccccc2C1(C)C | 250 (≈ 1.57 mM) | – | 500 (≈ 3.14 mM) | 1000 (≈ 6.28 mM) | 3.29
7 | CC1=[N+](C)c2ccccc2C1(C)C.[I-] | 500 | – | 1000 | 500 | -0.691
8 | CCCCC[N+]1=C(C)C(C)(C)c2ccccc21.[I-] | 125 | – | 1000 | 250 | 1.25
9 | CCCCCCCCC[n+]1c(C)sc2ccccc21.[Br-] | 31.3 | – | 500 | 7.8 | 2.89
10 | CC1=[N+](Cc2ccccc2)c2ccccc2C1(C)C.[Br-] | 1000 | – | 1000 | 1000 | 0.904
11 | C[C@@H]1[C@H](O)[C@@H](C)/C=C/C=C/C=C/C=C/C=C/C=C/C=C/[C@H](O[C@@H]2O[C@H](C)[C@@H](O)[C@H](N)[C@@H]2O)C[C@@H]2O[C@](O)(C[C@@H](O)C[C@@H](O)[C@H](O)CC[C@@H](O)C[C@@H](O)CC(=O)O[C@H]1C)C[C@H](O)[C@H]2C(=O)O [AMPHOTERICIN B] | 0.49 (≈ 0.00053 mM) | – | 0.49 (≈ 0.00053 mM) | 0.49 (≈ 0.00053 mM) | –
12 | CCCCCCCCCC[n+]1c(C)sc2ccccc21.[Br-] | 7.8 | – | 250 | 3.9 | 3.39
13 | CCCCC[n+]1c(C)sc2ccccc21.[Br-] | 250 | – | 1000 | 62.5 | 1.25
14 | CCCCCCCCCC[N+]1=C(C)C(C)(C)c2ccccc21.[I-] | 15.6 | – | 500 | 15.6 | 3.78
15 | CCCC[n+]1c(C)sc2ccccc21.[Br-] | 250 | – | 1000 | 250 | 0.36
16 | CCCCCC[N+]1=C(C)C(C)(C)c2ccccc21.[I-] | 125 | – | 1000 | 125 | 1.76
17 | CC1=[N+](CCCS(=O)(=O)[O-])c2ccccc2C1(C)C | 1000 (≈ 3.55 mM) | -4.33 | 1000 (≈ 3.55 mM) | 1000 (≈ 3.55 mM) | –
18 | CCC[n+]1c(C)sc2ccccc21.[I-] | 250 | – | 1000 | 250 | -0.199
19 | CCCCCCCCC[N+]1=C(C)C(C)(C)c2ccccc21.[I-] | 31.3 | – | 1000 | 31.3 | 3.27
20 | CCC[N+]1=C(C)C(C)(C)c2ccccc21.[I-] | 250 | – | 1000 | 250 | 0.188
21 | Cc1sc2ccccc2[n+]1Cc1ccccc1.[Br-] | 1000 | – | 1000 | 1000 | 0.517
22 | CCCCCCC[n+]1c(C)sc2ccccc21.[Br-] | 125 | – | 1000 | 31.3 | 1.88
23 | Cc1sc2ccccc2[n+]1CCCCS(=O)(=O)[O-] | 1000 (≈ 3.5 mM) | -4.411 | 1000 (≈ 3.5 mM) | 1000 (≈ 3.5 mM) | –
24 | Cc1nc2ccccc2s1 | 250 (≈ 1.68 mM) | – | 1000 (≈ 6.7 mM) | 1000 (≈ 6.7 mM) | 2.08
25 | CCCCCCCC[n+]1c(C)sc2ccccc21.[Br-] | 62.5 | – | 1000 | 15.6 | 2.38
26 | c1ccc2[nH]c(-c3cscn3)nc2c1 [THIABENDAZOLE] | 31.2 (≈ 0.155 mM) | – | 1000 (≈ 4.97 mM) | 1000 (≈ 4.97 mM) | –
27 | CCCCCC[n+]1c(C)sc2ccccc21.[Br-] | 250 | – | 1000 | 62.5 | 1.37
28 | Cc1sc2ccccc2[n+]1C.[I-] | 500 | – | 1000 | 500 | -1.08
29 | CC[N+]1=C(C)C(C)(C)c2ccccc21.[I-] | 500 | – | 1000 | 500 | -0.315
30 | CC[n+]1c(C)sc2ccccc21.[I-] | 250 | – | 1000 | 500 | -0.701
